Data set [1] relates to SH-SY5Y. The data set is described as follows: Antiproliferative activity against human SH-SY5Y cells assessed as cell growth inhibition at 5 uM by CCK-8 assay. In kind it is functional, cell-based. A general note: Formazan colour is commonly taken as a measure of viable cells.
Data set [2] relates to HeLa. The data set is described as follows: Antiproliferative activity against human HeLa cells assessed as cell growth inhibition at 5 uM by CCK-8 assay. The class given is functional, cell-based.
In data set [3] the target is T1, Protein disulfide-isomerase (Bos taurus) (UniProt P05307).
T1 sequence (whole entry): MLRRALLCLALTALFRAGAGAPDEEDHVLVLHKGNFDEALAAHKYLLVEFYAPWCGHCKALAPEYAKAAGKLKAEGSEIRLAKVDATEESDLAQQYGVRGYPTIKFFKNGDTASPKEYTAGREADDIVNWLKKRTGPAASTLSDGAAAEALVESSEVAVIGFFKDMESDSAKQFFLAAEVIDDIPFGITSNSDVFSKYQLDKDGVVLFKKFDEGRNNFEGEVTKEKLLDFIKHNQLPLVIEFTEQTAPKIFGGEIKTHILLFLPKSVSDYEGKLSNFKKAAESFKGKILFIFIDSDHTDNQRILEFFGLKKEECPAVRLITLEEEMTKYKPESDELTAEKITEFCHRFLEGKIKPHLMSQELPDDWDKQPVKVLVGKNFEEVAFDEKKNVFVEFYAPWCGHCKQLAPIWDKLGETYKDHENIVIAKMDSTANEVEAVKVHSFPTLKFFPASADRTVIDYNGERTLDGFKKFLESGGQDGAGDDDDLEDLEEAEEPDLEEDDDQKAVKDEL
Particulars: 0.1 to 50 uM.

For data set [4], the target named is T1, Protein disulfide-isomerase (Bos taurus). The data set is described as follows: Inhibition of bovine liver PDI at 50 uM preincubated for 30 mins followed by insulin addition for 1 hr by insulin-aggregation assay relative to control.
The species named for data set [5] is Homo sapiens. The data set is described as follows: Nitrosylation activity at recombinant PDI (unknown origin) assessed as generation of s-nitrosylated PDI at 50 uM measured after 30 mins in presence of dithiothreitol by biotin switch assay based Western blot analysis. In a few lines:
(§1)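 Biotin-switch detection of S-nitrosylated PDI: 400 ng purified recombinant PDI exposed to NO donor (1, 50, 300 or 600 μM) for 30 min, or left untreated.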
On the technique in general: In western blotting, separated proteins are transferred to a membrane and probed.

The species entered for data set [6] is Homo sapiens. In words: Nitrosylation activity at recombinant PDI (unknown origin) assessed as generation of S-nitrosylated PDI at 50 uM measured after 30 mins by biotin switch assay based Western blot analysis. In a few lines:
as §1

For data set [7], the system named is SH-SY5Y. The data set is described as follows: Antiproliferative activity against human SH-SY5Y cells assessed as cell growth inhibition at 600 uM by CCK-8 assay relative to control. The class given is functional. Particulars: read-out: GI.
The subject of data set [8] is HeLa. In words: Antiproliferative activity against human HeLa cells assessed as cell growth inhibition at 600 uM by CCK-8 assay relative to control. The class given is functional. Particulars: read-out: GI.
Data set [9] has as its system HeLa. The data set is described as follows: Antiproliferative activity against human HeLa cells assessed as cell growth inhibition by CCK-8 assay. In kind it is functional, cell-based.
In data set [10] the test system is HEK-293T. The data set is described as follows: Cytotoxicity against human HEK293T cells assessed as cell growth inhibition. The class given is cell-based.
In data set [11] the test system is SH-SY5Y. In words: Antiproliferative activity against human SH-SY5Y cells assessed as cell growth inhibition by CCK-8 assay. The class given is functional, cell-based.
For data set [12], the target named is T1, Protein disulfide-isomerase (Bos taurus). The data set is described as follows: Inhibition of bovine liver PDI preincubated for 30 mins followed by insulin addition for 1 hr by insulin-aggregation assay.
The species named for data set [13] is Homo sapiens. The data set is described as follows: Nitrosylation activity at recombinant PDI (unknown origin) assessed as generation of S-nitrosylated PDI at 600 uM measured after 30 mins in presence of dithiothreitol by biotin switch assay based Western blot analysis. Put shortly:
as §1

The species entered for data set [14] is Homo sapiens. In words: Nitrosylation activity at recombinant PDI (unknown origin) assessed as generation of S-nitrosylated PDI at 600 uM measured after 30 mins by biotin-switch assay based Western blot analysis. Put shortly: as §1

This is an account of results in ChEMBL document CHEMBL4610026, “Design, synthesis and evaluation of protein disulfide isomerase inhibitors with nitric oxide releasing activity” (Bioorg Med Chem Lett, 2020).

By inhibition is commonly meant the relative decrease from the control value, in per cent.

Active and inactive are the calls of the source. The calls are words filed in the database; no cut-off is given here.

In the case of `C#CCOC(=O)C1(C)c2[nH]c3ccccc3c2CCN1C(=O)CCl` (stereo not given), the “growth inhibition (GI)” value in [1] and in data set [2] was “Active” in each case. The inhibition result in data set [3] was “Active”.
As to `N[C@@H](CCC(=O)N[C@@H](CSN=O)C(=O)NCC(=O)O)C(=O)O` [S-NITROSOGLUTATHIONE], the inhibition result in data set [4] is “inactive”. In data set [5], the outcome was inactive. Moreover, in data set [6], the result was Active. Also, the inhibition of growth at 600 µM in [7] and in data set [8] was 40% each time. For the same compound, the “growth inhibition (GI)” value in data set [9] and in data set [11] was “Active” each time. The Activity entry in data set [10] is given as “Non-Toxic”.
As to `C#CCOC(=O)C1(C)c2[nH]c3ccccc3c2CCN1C(=O)CN(N=O)c1ccccc1` (stereo not given), the inhibition in data set [4] is 50%; in [12], “Dose-dependent effect”. In addition, in data set [13], the result was inactive. The result in data set [14] was Active. The inhibition of growth at 600 µM in data set [7] and in data set [8] was 40% each time. In addition, the “growth inhibition (GI)” value in data set [9] and in [11] was “Dose-dependent effect” in each case. Further, the Activity result in [10] is given as “Non-Toxic”.
